Results on five compounds are retold here after ChEMBL document CHEMBL1129527, “Synthesis, chromatographic resolution, and anti-human immunodeficiency virus activity of (+/-)-calanolide A and its enantiomers” (J Med Chem, 1996).

Molecules are shown by their SMILES.

One may read the EC50 as the concentration at which the effect is half-maximal. A low value points to an effect from little substance. A word on the inhibition: it is the drop in the measured response relative to a control, in per cent. A higher inhibition goes with a strong effect. What is called IC50 is the point on the concentration scale where inhibition reaches its midpoint. One may read the IC25 as the concentration at which the effect reaches the 25% level.

Series [1] has as its system MT2. Description: Anti-HIV activity against HIV-I IIIB strain in MT2 cell line. It is filed as functional, cell-based. The following applies: Homo sapiens. In short, it runs like this: (§1)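 MT-2 cells in RPMI 1640 with 10% heat-inactivated FCS and 25 mM HEPES, infected at MOI ~0.03 TCID50/cell for 4 h at 37 °C, then washed. Seeded at 10^4 cells/mL. Compounds were diluted from DMSO to a top concentration of 100 µg/mL (≤0.25% DMSO), in triplicate with infected cells and duplicate with uninfected cells. MTT viability was read at day 7. EC50 protects against virus-induced killing; IC50 is cytotoxicity.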

The test system of series [2] is Avian myeloblastosis virus. Put plainly: Percent inhibition against Avian Myeloblastosis Virus Reverse Transcriptase (AMV RT) at dose 200 ug/mL. It is filed as functional.
The subject of series [3] is MT2. Description: (§2) Anti-HIV activity against HIV-I G910-6 strain in MT2 cell line. The note with it: Homo sapiens. Format: functional, cell-based. A digest of the protocol: as §1
Series [4] relates to Avian myeloblastosis virus. Put plainly: Inhibitory activity against Avian Myeloblastosis Virus Reverse Transcriptase (AMV RT); IA=inactive. Format: functional.
Series [5] addresses Nucleic Acid. Description: Inhibitory activity against DNA polymerase beta. Format: nucleic-acid assay. In short, it runs like this:
(§3)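 Polymerase α or β (0.5 unit) in Tris·HCl with 5 mM KCl, 10 mM MgCl2, 1.5 mM DTT, BSA, and 12% glycerol. Template was 41 µM activated calf thymus DNA, with 80 µM each dATP, dCTP, dGTP and ATP, plus [3H]TTP. Compound was added in DMSO, duplicate wells, 37 °C. Incorporation was counted by scintillation. IC50 came from 10-point half-log dose–response curves.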

Series [6] deals with Nucleic Acid. Put plainly: Inhibitory activity against DNA polymerase alpha; IA=inactive. Format: nucleic-acid assay. A digest of the protocol:
as §3

The target of series [7] is DNA-directed RNA polymerase subunit beta (Escherichia coli K-12, UniProt P0A8V2). Put plainly: Inhibitory activity against RNA polymerase; IA=inactive. In short, it runs like this: (§4)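 RNA polymerase (0.5 unit) in Tris·HCl with 150 mM KCl, 10 mM MgCl2, 0.1 mM DTT, and BSA. Template was 41 µM native calf thymus DNA, with 80 µM each ATP, CTP and GTP, plus [3H]UTP. Compounds in DMSO were prescreened at 200 µg/mL. […] Percent inhibition = (1 − test/DMSO control) × 100.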
DNA-directed RNA polymerase subunit beta, sequence (P0A8V2 whole entry): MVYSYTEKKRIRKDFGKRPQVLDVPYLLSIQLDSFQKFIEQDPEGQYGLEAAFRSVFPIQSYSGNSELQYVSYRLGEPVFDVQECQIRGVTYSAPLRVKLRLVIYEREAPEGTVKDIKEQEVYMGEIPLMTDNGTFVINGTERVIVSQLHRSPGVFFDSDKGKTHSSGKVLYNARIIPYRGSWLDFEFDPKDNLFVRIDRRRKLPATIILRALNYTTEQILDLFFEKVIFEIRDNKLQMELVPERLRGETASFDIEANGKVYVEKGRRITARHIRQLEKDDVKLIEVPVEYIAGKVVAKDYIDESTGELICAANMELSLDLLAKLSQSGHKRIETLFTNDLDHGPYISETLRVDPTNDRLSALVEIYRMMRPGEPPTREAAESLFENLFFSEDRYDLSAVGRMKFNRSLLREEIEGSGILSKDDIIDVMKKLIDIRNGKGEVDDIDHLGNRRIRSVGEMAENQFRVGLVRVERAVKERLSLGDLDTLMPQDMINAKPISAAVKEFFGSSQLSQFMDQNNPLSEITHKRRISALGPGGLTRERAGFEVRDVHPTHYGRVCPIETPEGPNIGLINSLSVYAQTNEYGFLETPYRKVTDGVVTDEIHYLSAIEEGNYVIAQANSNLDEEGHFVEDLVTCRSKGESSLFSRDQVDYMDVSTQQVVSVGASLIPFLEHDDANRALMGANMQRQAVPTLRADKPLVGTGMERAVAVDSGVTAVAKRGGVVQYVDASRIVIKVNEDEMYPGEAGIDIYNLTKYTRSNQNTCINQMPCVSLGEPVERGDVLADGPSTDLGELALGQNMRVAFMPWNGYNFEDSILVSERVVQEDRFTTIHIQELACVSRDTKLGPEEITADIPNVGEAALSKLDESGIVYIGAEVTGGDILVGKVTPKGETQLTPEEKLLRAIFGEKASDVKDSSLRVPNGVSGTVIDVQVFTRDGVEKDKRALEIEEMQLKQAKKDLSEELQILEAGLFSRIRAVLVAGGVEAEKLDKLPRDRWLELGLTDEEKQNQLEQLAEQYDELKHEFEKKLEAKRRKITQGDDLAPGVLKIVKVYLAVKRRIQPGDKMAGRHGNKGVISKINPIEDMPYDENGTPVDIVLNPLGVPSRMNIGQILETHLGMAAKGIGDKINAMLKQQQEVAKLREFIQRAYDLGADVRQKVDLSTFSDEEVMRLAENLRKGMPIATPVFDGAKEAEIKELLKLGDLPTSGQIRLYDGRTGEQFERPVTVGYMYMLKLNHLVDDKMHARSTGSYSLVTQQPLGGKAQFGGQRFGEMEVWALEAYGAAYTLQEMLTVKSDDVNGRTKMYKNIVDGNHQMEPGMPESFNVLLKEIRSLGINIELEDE

Series [8] has as its system MT2. Description: (§5) Anti-HIV activity against HIV-I H112-2 strain in MT2 cell line. Format: functional, cell-based. The following applies: Homo sapiens. In short, it runs like this:
as §1

The target in series [9] is DNA-directed RNA polymerase subunit beta (Escherichia coli K-12) (UniProt P0A8V2). Description: Percent inhibition against RNA polymerase at dose 200 ug/mL. In short, it runs like this: as §4
DNA-directed RNA polymerase subunit beta (Escherichia coli K-12), sequence (P0A8V2 whole entry, looked up): as the sequence (P0A8V2 whole entry) above
Series [10] concerns MT2. Put plainly: Anti-HIV activity against HIV-I A17 strain in MT2 cell line. Format: functional, cell-based. The following applies: Homo sapiens. In short, it runs like this: as §1
The next series deals with CCRF-CEM. Put plainly: Anti-HIV activity against HIV-I RFII strain in CEM cell line. Format: functional, cell-based. The following applies: Homo sapiens. In short, it runs like this:
(§6)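 CEM-SS cells in RPMI 1640 with 10% heat-inactivated FCS, infected at ~0.12 TCID50/cell for 4 h at 37 °C, washed, and seeded at 10^4 cells/mL. Drug dilutions from DMSO went up to 100 µg/mL, in triplicate on infected wells and duplicate on uninfected wells. MTT viability was measured after 6 days.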

The test system of series [11] is Avian myeloblastosis virus. Description: Inhibitory activity against Avian Myeloblastosis Virus Reverse Transcriptase (AMV RT); inactive. It is filed as functional.
Series [12] relates to MT2. The description is as §5. Format: functional. The note with it: Homo sapiens. In short, it runs like this: as §1
Series [13] concerns MT2. The description is as §2. Format: functional. The following applies: Homo sapiens. A digest of the protocol:
as §1

A short description of series [14]: Therapeutic index is the ratio between IC50/EC50 of HIV-I G910-6 strain in MT2 cell line. It is filed as cell-based. The following applies: human, MT2 cells infected with HIV-1 G910-6 strain; read-out: TI. In short, it runs like this:
as §1

The nature of series [15]: Therapeutic index is the ratio between IC50/EC50 of HIV-I A17 strain in MT2 cell line. It is filed as cell-based. The note with it: human, MT2 cells infected with HIV-1 A17 strain; read-out: TI. A digest of the protocol:
as §1

Series [16] can be described thus: Therapeutic index is the ratio between IC50/EC50 of HIV-I IIIB strain in MT2 cell line. Format: cell-based. The following applies: human, MT2 cells infected with HIV-1 IIIB strain; read-out: TI. In short, it runs like this:
as §1

The nature of series [17]: Therapeutic index is the ratio between IC50/EC50 of HIV-I H112-2 strain in MT2 cell line. It is filed as cell-based. The following applies: human, MT2 cells infected with HIV-1 H112-2 strain; read-out: TI. A digest of the protocol:
as §1

Series [18] can be described thus: Therapeutic index is the ratio between IC50/EC50 of HIV-I RFII strain in CEM cell line. It is filed as cell-based, CCRF-CEM. The following applies: human, CEM cells infected with HIV-1 RFII strain; read-out: TI. A digest of the protocol: as §6

In the case of `CCCc1cc(=O)oc2c3c(c4c(c12)OC(C)(C)C=C4)O[C@@H](C)C(C)[C@@H]3O` (mixture of isomers), the EC50 in the series with MT2 [1] came out at 0.108 µM; in the series on MT2 [3] it was 0.108 µM; with MT2 [8] it was 0.135 µM; with MT2 [10] it was 0.297 µM; in the series on CCRF-CEM, 0.486 µM. In series [2], this compound registered an inhibition at 200 µg/mL of 13.3%. Besides, the IC50 entry is “Not Active” in series [4], 279 µM at Nucleic Acid [5], “Not Active” with Nucleic Acid [6] and “Not Active” in [7]. This compound also came in with an inhibition in series [9] of 27.8%.

Regarding `CCCc1cc(=O)oc2c3c(c4c(c12)OC(C)(C)C=C4)O[C@H](C)[C@@H](C)[C@@H]3O` [CALANOLIDE A], the EC50 was 0.053 µM in the series on MT2 [1]; 0.027 µM in the series on MT2 [3]; 0.107 µM with MT2 [8]; 0.427 µM in the series with MT2 [10]; 0.267 µM in the series on CCRF-CEM. In series [2], this compound registered an inhibition at 200 µg/mL of 20.6%. The IC50 is 205 µM at Nucleic Acid [5], “Not Active” with Nucleic Acid [6], “Not Active” in series [7] and “Not Active” in series [11]. This compound had an inhibition in [9] of 16%.

In turn, `CCCc1cc(=O)oc2c3c(c4c(c12)OC(C)(C)C=C4)O[C@@H](C)[C@H](C)[C@@H]3O` [COSTATOLIDE] returned an inhibition at 200 µg/mL in series [2] of 16.8%. Further, the IC50 entry in [4] was “Not Active”; against Nucleic Acid [5], 214 µM; with Nucleic Acid [6], “Not Active”; in series [7] it was “Not Active”. Besides, the IC25 in the series on MT2 [12] stood at 4.05 µM; in the series with MT2 [13], 3.97 µM. In series [9], this compound had an inhibition of 12.1%.

In the case of `Nc1ccn([C@H]2CC[C@@H](CO)O2)c(=O)n1` [ZALCITABINE], the selectivity ratio in [14] is 213; in series [15] it was 408; in series [16], 93; in series [17], 166; in [18], 250. The EC50 in the series with MT2 [1] came out at 0.9 µM; in the series on MT2 [3] it was 0.994 µM; in the series with MT2 [8] it was 1.56 µM; with MT2 [10], 0.331 µM; with CCRF-CEM, 0.189 µM.

In the case of `Cc1cn([C@H]2C[C@H](N=[N+]=[N-])[C@@H](CO)O2)c(=O)[nH]c1=O` [ZIDOVUDINE], the EC50 with MT2 [1] is 0.029 µM; in the series on MT2 [8], 0.037 µM; in the series on MT2 [10] it was 0.014 µM; in the series on CCRF-CEM, 0.023 µM. In addition, the selectivity ratio is 5960 in series [15], 1780 in [16], 3240 in series [17] and 13100 in series [18].
